Activity calls are given as the source filed them. The calls are words filed in the database; no cut-off is given here.
Experiments:
[1] = biological target: T1, Nitric oxide synthase, inducible (Mus musculus, UniProt P29477); experiment: Prodrug activation in LPS-stimulated mouse […] cells assessed as iNOS-mediated Nomega-hydroxy-L-arginine formation by measuring increase in NO release at 1 mM incubated for 2.5 hrs in presence of NOS inhibitor L-NAME by Hoechst 33342/DAF-FM-DA staining based fluorescence microscopic analysis; settings: 1000 µM
T1 sequence (P29477 whole entry): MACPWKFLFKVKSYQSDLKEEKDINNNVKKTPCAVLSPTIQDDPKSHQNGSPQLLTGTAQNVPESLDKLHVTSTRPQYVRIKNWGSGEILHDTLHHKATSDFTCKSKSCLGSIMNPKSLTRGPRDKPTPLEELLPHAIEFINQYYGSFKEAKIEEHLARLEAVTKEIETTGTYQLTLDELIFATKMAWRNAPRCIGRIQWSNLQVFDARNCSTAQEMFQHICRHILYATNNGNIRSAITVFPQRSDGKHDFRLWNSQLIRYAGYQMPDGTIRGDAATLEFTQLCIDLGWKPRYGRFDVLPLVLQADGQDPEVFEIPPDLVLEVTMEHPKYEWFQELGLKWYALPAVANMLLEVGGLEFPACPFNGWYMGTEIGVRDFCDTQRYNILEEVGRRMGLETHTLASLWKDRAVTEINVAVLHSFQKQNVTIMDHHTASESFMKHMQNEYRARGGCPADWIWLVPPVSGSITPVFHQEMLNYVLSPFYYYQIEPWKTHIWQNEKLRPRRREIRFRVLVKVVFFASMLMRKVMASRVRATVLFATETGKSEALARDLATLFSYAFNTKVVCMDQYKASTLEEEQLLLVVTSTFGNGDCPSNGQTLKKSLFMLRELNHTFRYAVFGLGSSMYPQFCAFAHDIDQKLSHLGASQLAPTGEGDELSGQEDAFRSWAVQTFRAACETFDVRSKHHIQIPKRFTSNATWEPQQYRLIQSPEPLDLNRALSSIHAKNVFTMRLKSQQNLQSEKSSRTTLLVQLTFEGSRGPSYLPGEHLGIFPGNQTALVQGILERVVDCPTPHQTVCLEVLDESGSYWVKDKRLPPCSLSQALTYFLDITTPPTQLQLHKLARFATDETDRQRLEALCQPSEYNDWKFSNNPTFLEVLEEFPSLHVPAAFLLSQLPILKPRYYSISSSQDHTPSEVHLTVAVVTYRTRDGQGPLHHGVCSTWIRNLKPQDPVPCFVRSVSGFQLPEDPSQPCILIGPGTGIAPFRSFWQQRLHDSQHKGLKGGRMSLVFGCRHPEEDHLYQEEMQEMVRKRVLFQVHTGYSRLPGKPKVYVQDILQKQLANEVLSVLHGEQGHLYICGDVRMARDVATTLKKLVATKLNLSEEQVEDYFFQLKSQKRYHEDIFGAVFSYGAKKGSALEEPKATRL
Outline: (§1)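 Washed into arginine/lysine-free DMEM with 2% FBS. Compound 1 mM final from DPBS++ stock, 150 min (L-NAME co-incubated where stated). Then 5 µM DAF-FM-DA plus 10 µM Hoechst 15 min. Six images per well, triplicate wells. Cell-normalized intensity minus DPBS++ control, scaled to reference substrate = 100%. Mean ± SEM.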

[2] = Prodrug activation assessed as almond beta-glucosidase-mediated Nomega-hydroxy-L-arginine formation at 500 uM measured up to 150 mins by HPLC analysis; settings: prunus dulcis, 2.5 h
Outline: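 β-Glucosidase (recombinant, almond; 33 U/mL) pre-incubated 3 min at 37 °C in 50 mM triethanolamine pH 7.0. Reaction started with prodrug (500 µM). Aliquots at 0, 15, 45, 90 and 150 min quenched with equal volume ice-cold MeOH, then centrifuged. Supernatant analysed by o-phthalaldehyde/fluorescence HPLC. No-enzyme controls run alongside. Mean ± SD, n = 2-3.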

[3] = biological target: T1, Nitric oxide synthase, inducible; experiment: Prodrug activation in LPS-stimulated mouse […] cells assessed as iNOS-mediated Nomega-hydroxy-L-arginine formation by measuring increase in NO release at 1 mM incubated for 2.5 hrs by Hoechst 33342/DAF-FM-DA staining based fluorescence microscopic analysis; settings: 1000 µM; outline: as §1
[4] = Chemical stability in 10 mM potassium phosphate buffer at 250 uM at pH 2 incubated up to 24 hrs at 37 degC by HPLC analysis; assay type: physicochemical; settings: pH 2, 24 h
Outline: (§2)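 Compound at 250 µM in 10 mM potassium phosphate buffer at pH 2.0, 7.4 or 9.0, 37 °C. Samples taken at 3, 6 and 24 h, diluted 1:1 with 100 mM potassium phosphate pH 7.4. Analysed by HPLC after o-phthalaldehyde derivatization: RP18 column at 37 °C, fluorescence detection (ex 338 nm, em 425 nm).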

[5] = Chemical stability in 10 mM potassium phosphate buffer at 250 uM at pH 7.4 incubated up to 24 hrs at 37 degC by HPLC analysis; assay type: physicochemical; settings: pH 7.4, 24 h; outline: as §2
[6] = Chemical stability in 10 mM potassium phosphate buffer at 250 uM at pH 9 incubated up to 24 hrs at 37 degC by HPLC analysis; assay type: physicochemical; settings: pH 9, 24 h; outline: as §2
[7] = biological target: Beta-galactosidase (Escherichia coli, UniProt Q8VNN2); experiment: Prodrug activation assessed as recombinant Escherichia coli beta-galactosidase-mediated Nomega-hydroxy-L-arginine formation at 500 uM measured up to 150 mins by HPLC analysis; settings: 2.5 h
Sequence of Beta-galactosidase (Q8VNN2 whole entry): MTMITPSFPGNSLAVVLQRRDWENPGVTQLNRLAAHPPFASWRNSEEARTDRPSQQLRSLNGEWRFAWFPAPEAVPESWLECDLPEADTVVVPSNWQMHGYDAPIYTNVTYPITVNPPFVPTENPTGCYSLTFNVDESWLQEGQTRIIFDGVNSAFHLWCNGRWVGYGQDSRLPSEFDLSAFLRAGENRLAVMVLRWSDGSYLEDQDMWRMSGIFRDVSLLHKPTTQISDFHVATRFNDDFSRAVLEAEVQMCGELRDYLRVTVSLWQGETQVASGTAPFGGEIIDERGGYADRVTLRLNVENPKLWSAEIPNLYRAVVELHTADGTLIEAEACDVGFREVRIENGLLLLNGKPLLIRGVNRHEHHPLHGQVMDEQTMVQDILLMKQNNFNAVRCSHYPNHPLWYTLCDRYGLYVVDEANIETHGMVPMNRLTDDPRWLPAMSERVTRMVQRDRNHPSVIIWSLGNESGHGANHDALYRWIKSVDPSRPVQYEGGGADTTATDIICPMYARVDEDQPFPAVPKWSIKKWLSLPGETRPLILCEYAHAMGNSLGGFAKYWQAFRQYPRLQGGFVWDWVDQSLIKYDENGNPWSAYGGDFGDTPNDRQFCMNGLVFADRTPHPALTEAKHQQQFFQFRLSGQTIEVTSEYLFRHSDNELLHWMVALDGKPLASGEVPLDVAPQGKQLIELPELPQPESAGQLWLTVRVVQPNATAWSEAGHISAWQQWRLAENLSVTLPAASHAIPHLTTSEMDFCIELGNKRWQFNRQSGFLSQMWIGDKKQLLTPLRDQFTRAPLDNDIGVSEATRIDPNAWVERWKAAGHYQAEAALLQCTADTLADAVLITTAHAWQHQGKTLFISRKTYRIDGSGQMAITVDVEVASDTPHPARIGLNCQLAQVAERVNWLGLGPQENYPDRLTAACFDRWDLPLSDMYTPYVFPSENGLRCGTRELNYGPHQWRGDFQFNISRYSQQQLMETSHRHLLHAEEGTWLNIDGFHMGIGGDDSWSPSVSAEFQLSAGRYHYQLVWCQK
Outline: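 Recombinant E. coli β-galactosidase (25 U/mL) pre-incubated 3 min at 37 °C in 50 mM triethanolamine pH 7.0, then prodrug added at 500 µM. Samples at 0, 15, 45, 90 and 150 min stopped with ice-cold MeOH, centrifuged and analysed by o-phthalaldehyde/fluorescence HPLC. No-enzyme controls included.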

[8] = Prodrug activation assessed as porcine liver carboxylesterase/recombinant Escherichia coli beta-galactosidase-mediated Nomega-hydroxy-L-arginine formation by measuring NO release at 500 uM preincubated for 150 mins followed by recombinant mouse iNOS and NADPH addition incubated for 30 mins followed by LDH and sodium pyruvate addition measured after 15 mins by Griess assay; settings: 0.5 h
[9] = biological target: T2, Nitric oxide synthase, inducible (Mus musculus) (UniProt P29477); experiment: Substrate activity at recombinant mouse iNOS assessed as increase in NO release incubated for 30 mins in presence of NADPH followed by LDH and sodium pyruvate addition measured after 15 mins by Griess assay
T2 sequence (whole entry): T1 sequence (P29477 whole entry)

[10] = system: J774.A1; experiment: Toxicity in mouse […] cells assessed as changes in cell shape up to 1 mM after 2.5 hrs by Hoechst 33342/DAPI/GFP staining based fluorescence microscopic analysis; settings: j774.a1, 2.5 h
Outline: (§3)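 Stained with Hoechst 33342 and DAF-FM-DA, then imaged by automated fluorescence microscopy (about 1000 cells per well). Cell shape, blebbing, apoptosis and cell numbers judged against DPBS++ vehicle controls.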

[11] = system: J774.A1; experiment: Toxicity in mouse […] cells assessed as appearance of cell blebbing up to 1 mM after 2.5 hrs by Hoechst 33342/DAPI/GFP staining based fluorescence microscopic analysis; settings: j774.a1, 2.5 h; outline: as §3
[12] = system: J774.A1; experiment: Toxicity in mouse […] cells assessed as reduction in cell proliferation up to 1 mM after 2.5 hrs by Hoechst 33342/DAF-FM-DA staining based fluorescence microscopic analysis; settings: j774.a1, 2.5 h; outline: as §3
[13] = system: J774.A1; experiment: Toxicity in mouse […] cells assessed as induction of apoptosis up to 1 mM after 2.5 hrs by Hoechst 33342/DAPI/GFP staining based fluorescence microscopic analysis; assay type: cell-based; settings: j774.a1, 2.5 h; outline: as §3
[14] = biological target: T2, Nitric oxide synthase, inducible (Mus musculus); experiment: Substrate activity at iNOS in LPS-stimulated mouse J744A.1 cells assessed as increase in NO release at 1 mM incubated for 2.5 hrs by Hoechst 33342/DAF-FM-DA staining based fluorescence microscopic analysis; outline: as §1
[15] = Half life in 10 mM potassium phosphate buffer at 250 uM at pH 7.4 at 37 degC by HPLC analysis; assay type: physicochemical
Outline: (§4)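 Half-life from incubations at 250 µM in 10 mM potassium phosphate buffer, 37 °C, pH 7.4 or 9.0. Sampling at 3, 6 and 24 h. HPLC of o-phthalaldehyde derivatives with fluorescence detection (ex 338 nm, em 425 nm).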

[16] = Half life in 10 mM potassium phosphate buffer at 250 uM at pH 9 at 37 degC by HPLC analysis; assay type: physicochemical; outline: as §4
[17] = biological target: T3, Liver carboxylesterase (Sus scrofa, UniProt Q29550); experiment: Prodrug activation assessed as porcine liver carboxylesterase-mediated Sodium Nomega-(beta-D-Galactopyranos-1-yloxy)-L-arginine formation at 500 uM measured up to 150 mins by HPLC analysis; settings: pig, 2.5 h
T3 sequence (Q29550 whole entry): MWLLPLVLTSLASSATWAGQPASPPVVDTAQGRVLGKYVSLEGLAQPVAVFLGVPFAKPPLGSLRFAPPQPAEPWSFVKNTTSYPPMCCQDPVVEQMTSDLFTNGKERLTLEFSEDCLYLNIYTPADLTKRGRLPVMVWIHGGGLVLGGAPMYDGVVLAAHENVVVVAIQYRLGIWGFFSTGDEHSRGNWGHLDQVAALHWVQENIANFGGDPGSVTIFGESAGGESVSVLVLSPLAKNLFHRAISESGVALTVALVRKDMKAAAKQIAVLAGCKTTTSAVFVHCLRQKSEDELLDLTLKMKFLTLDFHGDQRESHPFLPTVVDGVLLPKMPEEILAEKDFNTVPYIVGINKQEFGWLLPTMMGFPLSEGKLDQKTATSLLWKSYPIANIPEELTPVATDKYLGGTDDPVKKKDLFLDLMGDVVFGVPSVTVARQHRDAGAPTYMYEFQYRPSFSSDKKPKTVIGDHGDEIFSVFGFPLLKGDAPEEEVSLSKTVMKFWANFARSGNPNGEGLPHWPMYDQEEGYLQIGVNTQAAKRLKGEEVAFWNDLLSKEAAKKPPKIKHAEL
Outline: (§5)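 Porcine liver carboxylesterase (133 U/mL) plus β-galactosidase (33 U/mL) pre-incubated 3 min at 37 °C in 50 mM triethanolamine pH 7.0. Started with prodrug at 500 µM. Samples at 0–150 min quenched with cold MeOH, centrifuged and analysed by o-phthalaldehyde/fluorescence HPLC. No-enzyme controls included.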

[18] = Prodrug activation assessed as porcine liver carboxylesterase/beta-galactosidase-mediated Nomega-hydroxy-L-arginine formation at 500 uM measured up to 150 mins by HPLC analysis; design: species or system Sus scrofa; settings: pig, 2.5 h; outline: as §5

In the case of `CC(=O)OC[C@H]1O[C@@H](O/N=C(\N)NCCC[C@H](N)C(=O)O)[C@H](OC(C)=O)[C@@H](OC(C)=O)[C@@H]1OC(C)=O.Cl.Cl`, the Drug metabolism [1] is reported as “Metabolite_Notdetected”, the Drug metabolism [2] is reported as “Metabolite_Detected” and the Drug metabolism [3] is reported as “Metabolite_Detected”.

With `N/C(=N\O[C@@H]1O[C@H](CO)[C@H](O)[C@H](O)[C@H]1O)NCCC[C@H](N)C(=O)[O-].[Na+]` the Stability [4] was “Stable”, the Stability [5] was “Stable” and the Stability [6] was “Stable”. For the same compound, the Drug metabolism [7] was “Metabolite_Detected”, the Drug metabolism [2] was “Metabolite_Detected” and the Drug metabolism [8] was “Metabolite_Detected”. The Drug metabolism [3] was “Metabolite_Notdetected”.

In the case of `CCOC(=O)[C@@H](N)CCCN/C(N)=N/O[C@@H]1O[C@H](CO)[C@@H](O)[C@H](O)[C@H]1O.Cl.Cl`, the Drug metabolism [1] is reported as “Metabolite_Notdetected” and the Drug metabolism [3] is reported as “Metabolite_Detected”.

With `N=C(NO)NCCC[C@H](N)C(=O)O` the Activity [9] was “Active”, the Activity [10] was “Non-Toxic” and the Activity [11] was “Non-Toxic”. For the same compound, the Activity [12] was “Non-Toxic”, the Activity [13] was “Non-Toxic” and the Activity [14] was “Active”.

With `N/C(=N\O[C@@H]1O[C@H](CO)[C@@H](O)[C@H](O)[C@H]1O)NCCC[C@H](N)C(=O)[O-].[Na+]` the Drug metabolism [1] was “Metabolite_Notdetected”, the Drug metabolism [2] was “Metabolite_Detected” and the Drug metabolism [3] was “Metabolite_Detected”.

With `CC(=O)OC[C@H]1O[C@@H](O/N=C(\N)NCCC[C@H](N)C(=O)O)[C@H](OC(C)=O)[C@@H](OC(C)=O)[C@H]1OC(C)=O.Cl.Cl` the half-life at 250 µM [15] was > 24 h, the half-life at 250 µM [16] was > 24 h and the Drug metabolism [7] was “Metabolite_Notdetected”. For the same compound, the Drug metabolism [3] was “Metabolite_Notdetected”.

For `CCOC(=O)[C@@H](N)CCCN/C(N)=N/O[C@@H]1O[C@H](COC(C)=O)[C@H](OC(C)=O)[C@H](OC(C)=O)[C@H]1OC(C)=O.Cl.Cl`, the Drug metabolism [1] was “Metabolite_Notdetected”.

For `CCOC(=O)[C@@H](N)CCCN/C(N)=N/O[C@@H]1O[C@H](COC(C)=O)[C@@H](OC(C)=O)[C@H](OC(C)=O)[C@H]1OC(C)=O.Cl.Cl`, the Drug metabolism [1] was “Metabolite_Notdetected” and the Drug metabolism [3] was “Metabolite_Detected”.

With `CCOC(=O)[C@@H](N)CCCN/C(N)=N/O[C@@H]1O[C@H](CO)[C@H](O)[C@H](O)[C@H]1O.Cl.Cl` the half-life at 250 µM [15] was 10 to 12 h, the half-life at 250 µM [16] was 10 to 12 h and the Drug metabolism [17] was “Metabolite_Detected”. The Drug metabolism [18] was “Metabolite_Detected”, the Drug metabolism [8] was “Metabolite_Detected” and the Drug metabolism [3] was “Metabolite_Notdetected”.
